Series [1] in a line: Cytotoxicity against human CEM cells. It counts as cell-based. Conditions: CEM (CCRF-CEM) cells.
For another series, the system named is Human alphaherpesvirus 2. In words: Antiviral activity against Herpes simplex virus 2 infected in HEL cells. The format is functional, organism-based. An outline of the steps:
(§1)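 DNA-virus assay run in human embryonic lung (HEL) cell cultures.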

The test system of the next series is Vero. Nature of the series: Cytostatic activity against african green monkey Vero cells. It counts as ADME, cell-based. Particulars: chlorocebus sabaeus.
Another series concerns Human alphaherpesvirus 1. In words: Antiviral activity against Herpes simplex virus 1 infected in HEL cells. The format is functional, organism-based. An outline of the steps:
as §1

In another series the test system is HEL. Nature of the series: Cytostatic activity against HEL cells. The format is ADME, cell-based. Conditions: human.
The next series relates to CCRF-CEM. In words: Cytostatic activity against human CEM cells. The format is cell-based.
Series [2] is described as follows: Cytotoxicity against african green monkey Vero cells. Particulars: chlorocebus sabaeus. The format is cell-based.
Series [3] in a line: Cytotoxicity against HEL cells. It counts as cell-based. Particulars: human.
In series [4] the test system is Human immunodeficiency virus 2. In words: Antiviral activity against HIV2 infected in human CEM cells. It counts as functional, organism-based. Particulars: CCRF-CEM. An outline of the steps:
(§2)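 Retroviral assay (HIV-1, HIV-2) run in human T-lymphocyte CEM cells.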

Series [5] deals with Human immunodeficiency virus 1. Nature of the series: Antiviral activity against HIV1 infected in human CEM cells. The format is functional, organism-based. Particulars: CCRF-CEM. An outline of the steps:
as §2

The next series deals with Cowpox virus. Nature of the series: Ratio of compound EC50 to HPMP-5-azaC EC50 for Cowpox virus infected in HEL cells. It counts as functional.
In the next series the test system is Vaccinia virus. In words: Ratio of compound EC50 to HPMP-5-azaC EC50 for Vaccinia virus infected in HEL cells. It counts as functional, Orthopoxvirus vaccinia.
A further series deals with Human betaherpesvirus 6. In words: Antiviral activity against Human herpesvirus 6. It counts as functional, organism-based.
The test system of another series is Human betaherpesvirus 5. In words: Antiviral activity against Human cytomegalovirus infected in HEL cells. It counts as functional, organism-based. Conditions: Human betaherpesvirus 5, HEL. An outline of the steps: as §1
The subject of another series is Human alphaherpesvirus 3. In words: Antiviral activity against Varicella zoster virus infected in HEL cells. It counts as functional, organism-based. Particulars: Human alphaherpesvirus 3, HEL. An outline of the steps: as §1
In the next series the test system is Sindbis virus. In words: Antiviral activity against Sindbis virus infected in african green monkey Vero cells at 20 ug/ml. The format is functional, organism-based.

We go through nine compounds from ChEMBL document CHEMBL1157663, “Acyclic nucleoside phosphonates with 5-azacytosine base moiety substituted in C-6 position” (Bioorg Med Chem, 2010).

In brackets after ≈: the same amount, converted by molar mass. Activity calls are given as the source filed them. No cut-off for these calls is given here. A value given as a limit tells only on which side of the number the result lay.

In the case of `Nc1ncnc(=O)n1C[C@@H](CO)OCP(=O)(O)O`, the CC50 in [1], in [2] and in [3] was more than 100 µg/mL each time. Moreover, the outcome (in the series with Human alphaherpesvirus 2; in the series with Human alphaherpesvirus 1; in series [4]; in series [5]) was inactive. In addition, the Activity entry in the series with Vero, in the series with HEL and with CCRF-CEM was “Non-toxic” each time.

Turning to `CCc1nc(N)nc(=O)n1C[C@@H](CO)OCP(=O)(O)O`, the CC50 in series [1], in series [2] and in series [3] was more than 100 µg/mL each time. The result (in the series with Human alphaherpesvirus 2; in the series with Human alphaherpesvirus 1; in series [4]; in series [5]) was inactive. Further, the “Ratio EC50” value with Cowpox virus and in the series with Vaccinia virus was 50 throughout. The Activity entry in the series with Vero, in the series with HEL and in the series with CCRF-CEM was “Non-toxic” in each case.

Consider `CCCc1nc(N)nc(=O)n1C[C@@H](CO)OCP(=O)(O)O`, for which the CC50 in [1], in series [2] and in series [3] was more than 100 µg/mL each time. In addition, the result (in the series on Human alphaherpesvirus 2; in the series with Human alphaherpesvirus 1; in series [4]; in series [5]) was inactive. Besides, the “Ratio EC50” value in the series on Cowpox virus and in the series on Vaccinia virus was 50 throughout. The Activity entry in the series on Vero, with HEL and with CCRF-CEM was “Non-toxic” each time.

For the compound `CCCCCCCCCCCCCCCCOCCOP1(=O)CO[C@@H](Cn2cnc(N)nc2=O)CO1` (stereo not given in full), the CC50 in series [1], in [2] and in [3] was more than 100 µg/mL in each case. In addition, the EC50 in the series with Human alphaherpesvirus 2 (Human alphaherpesvirus 2, HEL) was 0.003 µg/mL (≈ 0.00565 µM); in the series with Human betaherpesvirus 6, 0.008 µg/mL (≈ 0.0151 µM); with Human alphaherpesvirus 1 (Human alphaherpesvirus 1, HEL), 0.003 µg/mL (≈ 0.00565 µM); with Human betaherpesvirus 5, not above 0.00014 µg/mL; with Human alphaherpesvirus 3, not above 0.0008 µg/mL. For the same compound, the Activity entry with Vero, in the series with HEL and in the series on CCRF-CEM was “Non-toxic” each time. The result in [4] and in series [5] was inactive.

Regarding `Cc1nc(N)n(C[C@@H](CO)OCP(=O)(O)O)c(=O)n1`, the CC50 in series [1], in series [2] and in [3] was more than 100 µg/mL in each case. Besides, the result (in the series with Sindbis virus; with Human alphaherpesvirus 2; in the series on Human alphaherpesvirus 1; in [4]; in [5]) was inactive. Besides, the Activity entry in the series on Vero, in the series with HEL and in the series with CCRF-CEM was “Non-toxic” in each case.

For the compound `Nc1nc(-c2ccccc2)n(C[C@@H](CO)OCP(=O)(O)O)c(=O)n1`, the 50% cytotoxic concentration (CC50) in series [1], in [2] and in series [3] was more than 100 µg/mL throughout. Moreover, the outcome (in the series with Human alphaherpesvirus 2; with Human alphaherpesvirus 1; in series [4]; in series [5]) was inactive. Further, the “Ratio EC50” value in the series on Cowpox virus and in the series with Vaccinia virus was 50 throughout. For the same compound, the Activity entry in the series on Vero, in the series with HEL and in the series on CCRF-CEM was “Non-toxic” in each case.

Take `CCCCc1nc(N)nc(=O)n1C[C@@H](CO)OCP(=O)(O)O`: the CC50 in series [1], in [2] and in series [3] was more than 100 µg/mL each time. Also, the result (in the series on Human alphaherpesvirus 2; in the series on Human alphaherpesvirus 1; in series [4]; in series [5]) was inactive. In addition, the “Ratio EC50” value with Cowpox virus and in the series on Vaccinia virus was 50 in each case. In addition, the Activity result with Vero, with HEL and in the series with CCRF-CEM was “Non-toxic” throughout.

Turning to `Cc1nc(N)nc(=O)n1C[C@@H](CO)OCP(=O)(O)O`, the half-maximal cytotoxic concentration (CC50) in [1], in series [2] and in series [3] was more than 100 µg/mL in each case. In addition, the outcome (in the series on Human alphaherpesvirus 2; in the series on Human alphaherpesvirus 1; in series [4]; in series [5]) was inactive. For the same compound, the “Ratio EC50” value in the series on Cowpox virus and in the series with Vaccinia virus was 50 throughout. Moreover, the Activity result in the series with Vero, with HEL and with CCRF-CEM was “Non-toxic” in each case.

`Cc1nc(N)n(C[C@@H](CO)OCP(=O)(O)OC(C)C)c(=O)n1`: the CC50 in [1], in series [2] and in [3] was more than 100 µg/mL throughout. Also, the result with Sindbis virus was Active. The outcome (in the series with Human alphaherpesvirus 2; in the series on Human alphaherpesvirus 1; in series [4]; in series [5]) was inactive. Further, the Activity result with Vero, with HEL and with CCRF-CEM was “Non-toxic” in each case.
